# Measurements published in publication PMC4927891 (Journal of Alzheimer's Disease, 2015).
# pIC50: −log10 of the molar value. Peptide text beside a SMILES is read from it.
# Key:
# Type in all cases: biochemical
# CDK5/p25 = CDK5/p25 (Homo sapiens, UniProt Q00535); test: Radiometric protein kinase assay, CDK5/p25 phosphotransferase activity; conditions: for % Activity Change 1 μM: peptide 1 μM, negative = inhibition; for % Activity Change 1 μM / % Activity Change 10 μM / % Activity Change 50 μM / % Activity Change 100 μM / % Activity Change 250 μM / % Activity Change 500 μM: vs control without inhibitor, duplicate; for % Activity Change 10 μM: peptide 10 μM; for % Activity Change 50 μM: peptide 50 μM; for % Activity Change 500 μM: peptide 500 μM
# Sequence of CDK5/p25 (Q00535 whole entry): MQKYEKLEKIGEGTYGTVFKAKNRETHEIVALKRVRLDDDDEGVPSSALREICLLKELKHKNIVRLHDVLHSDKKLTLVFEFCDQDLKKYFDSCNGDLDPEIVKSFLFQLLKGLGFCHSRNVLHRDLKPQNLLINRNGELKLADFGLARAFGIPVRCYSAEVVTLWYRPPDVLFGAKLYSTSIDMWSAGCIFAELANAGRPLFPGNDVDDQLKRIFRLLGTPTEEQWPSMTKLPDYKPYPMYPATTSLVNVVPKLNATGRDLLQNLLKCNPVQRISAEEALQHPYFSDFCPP
# Procedure, shortened: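 GST-tagged CDK5/p25 co-expressed in Sf9 cells via baculovirus, 15 nM final, with calf thymus histone H1 (1 mg/ml final) in MOPS pH 7.2 buffer with MgCl2, EGTA, EDTA, DTT. Reaction started with [γ-33P]ATP (250 μM stock, 0.8 μCi) and run 20 min at 30°C. Products were spotted on P81 paper, washed in 1% phosphoric acid and scintillation-counted. No-substrate blank was subtracted. Peptide tested 1–500 μM against 10% DMSO control, two experiments in duplicate.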
# CDK5/p35 = CDK5/p35 (Homo sapiens, UniProt Q00535); test: Radiometric protein kinase assay, CDK5/p35 phosphotransferase activity; conditions: for % Activity Change 1 μM: peptide 1 μM; for % Activity Change 1 μM / % Activity Change 10 μM / % Activity Change 50 μM / % Activity Change 100 μM / % Activity Change 250 μM / % Activity Change 500 μM: duplicate; for % Activity Change 10 μM: peptide 10 μM; for % Activity Change 50 μM: peptide 50 μM; for % Activity Change 500 μM: peptide 500 μM
# Sequence of CDK5/p35 (Q00535 whole entry): as above
# ERK1 = ERK1 (Homo sapiens, UniProt P27361); test: Radiometric protein kinase assay, ERK1 phosphotransferase activity; conditions: for % Activity Change 1 μM: peptide 1 μM; for % Activity Change 10 μM: peptide 10 μM; for % Activity Change 50 μM: peptide 50 μM; for ERK1 activity inhibited by % compared to control / % Activity Change 500 μM: peptide 500 μM
# Sequence of ERK1 (P27361 whole entry, species assumed): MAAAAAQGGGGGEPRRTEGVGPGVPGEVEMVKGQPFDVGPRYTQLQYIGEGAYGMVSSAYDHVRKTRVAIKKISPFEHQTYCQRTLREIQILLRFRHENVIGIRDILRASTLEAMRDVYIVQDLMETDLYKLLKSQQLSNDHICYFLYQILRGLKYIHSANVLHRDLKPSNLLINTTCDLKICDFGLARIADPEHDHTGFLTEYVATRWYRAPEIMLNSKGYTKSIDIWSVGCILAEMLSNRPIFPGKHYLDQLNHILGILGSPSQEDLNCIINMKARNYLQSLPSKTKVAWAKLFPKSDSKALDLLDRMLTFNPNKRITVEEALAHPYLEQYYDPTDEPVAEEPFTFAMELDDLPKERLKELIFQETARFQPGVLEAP
# Procedure, shortened: (§1)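 Reaction is started with [γ-33P]ATP (250 μM stock, 0.8 μCi), with peptide at six levels (1–500 μM) or 10% DMSO. Run 30°C, 20 min, then spot onto P81 paper, wash in 1% phosphoric acid and scintillation count. Substrate-free blank is subtracted. Duplicates, repeated twice.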
# GSK3β = GSK3β (Homo sapiens, UniProt P49841); test: Radiometric protein kinase assay, GSK3β phosphotransferase activity; conditions: for % Activity Change 1 μM: peptide 1 μM, positive = activation; for % Activity Change 10 μM: peptide 10 μM; for % Activity Change 50 μM: peptide 50 μM; for GSK3β phosphotransferase activity activated by % compared to control / % Activity Change 500 μM: peptide 500 μM
# Sequence of GSK3β (P49841 whole entry, species assumed): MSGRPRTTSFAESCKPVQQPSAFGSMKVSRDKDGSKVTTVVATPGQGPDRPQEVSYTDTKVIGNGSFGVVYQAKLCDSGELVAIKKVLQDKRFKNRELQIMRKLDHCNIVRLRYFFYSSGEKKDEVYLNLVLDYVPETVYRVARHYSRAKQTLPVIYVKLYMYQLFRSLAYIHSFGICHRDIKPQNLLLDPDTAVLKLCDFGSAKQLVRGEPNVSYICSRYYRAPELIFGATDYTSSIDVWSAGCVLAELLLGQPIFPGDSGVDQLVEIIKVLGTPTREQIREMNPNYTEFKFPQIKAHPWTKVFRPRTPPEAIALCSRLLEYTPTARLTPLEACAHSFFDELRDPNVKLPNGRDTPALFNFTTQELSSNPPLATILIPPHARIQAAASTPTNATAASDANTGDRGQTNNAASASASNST
# Procedure, shortened: as §1
Compound,pIC50 (CDK5/p25),% Activity Change 1 μM (CDK5/p25) [%],% Activity Change 10 μM (CDK5/p25),% Activity Change 50 μM (CDK5/p25),% Activity Change 100 μM (CDK5/p25; peptide 100 μM),% Activity Change 250 μM (CDK5/p25; peptide 250 μM),% Activity Change 500 μM (CDK5/p25),pIC50 (CDK5/p35),% Activity Change 1 μM (CDK5/p35),% Activity Change 10 μM (CDK5/p35),% Activity Change 50 μM (CDK5/p35),% Activity Change 100 μM (CDK5/p35; peptide 100 μM),% Activity Change 250 μM (CDK5/p35; peptide 250 μM),% Activity Change 500 μM (CDK5/p35),% Activity Change 1 μM (ERK1; duplicate) [%],% Activity Change 10 μM (ERK1; duplicate) [%],% Activity Change 50 μM (ERK1; duplicate),ERK1 activity inhibited by % compared to control (ERK1) [%],% Activity Change 500 μM (ERK1; duplicate),% Activity Change 1 μM (GSK3β; duplicate),also measured
CC[C@H](C)[C@H](NC(=O)[C@H](CCC(N)=O)NC(=O)[C@@H](NC(=O)[C@H](CCSC)NC(=O)[C@H](CCCCN)NC(=O)[C@H](CO)NC(=O)[C@@H](NC(=O)[C@H](CCSC)NC(=O)[C@H](CC(C)C)NC(=O)[C@H](CC(N)=O)NC(=O)[C@@H](NC(=O)[C@@H](NC(=O)[C@H](CO)NC(=O)[C@H](CC(C)C)NC(=O)[C@H](C)NC(=O)[C@H](CCCNC(=N)N)NC(=O)[C@H](CCC(=O)O)NC(=O)[C@H](Cc1ccc(O)cc1)NC(=O)[C@H](Cc1ccccc1)NC(=O)[C@H](C)NC(=O)[C@H](CC(N)=O)NC(=O)[C@@H](N)CCCCN)[C@@H](C)CC)[C@@H](C)CC)[C@@H](C)O)C(C)C)C(=O)N[C@@H](CC(N)=O)C(=O)N[C@H](C(=O)O)C(C)C [p5-MT] (H-KNAFYERALSIINLMTSKMVQINV-OH),3.92,2,–8%,–22%,–46%,–73%,–85%,4.08,–3%,–14%,–35%,–57%,–73%,–84%,1,0,–2%,54,–54%,–1%,"CDK5/p25 phosphotransferase activity inhibited by % compared to control (CDK5/p25; peptide 100 μM): 46%; CDK5/p35 phosphotransferase activity inhibited by % compared to control (CDK5/p35; peptide 100 μM): 57%; pIC50 (ERK1): 3.37; % Activity Change 250 μM (ERK1; peptide 250 μM, duplicate): –35%; % Activity Change 10 μM (GSK3β; duplicate): 3%; % Activity Change 50 μM (GSK3β; duplicate): 6%; GSK3β phosphotransferase activity activated by % compared to control (GSK3β): 40%; % Activity Change 500 μM (GSK3β; duplicate): 40%"
CC[C@H](C)[C@H](NC(=O)[C@H](CCC(N)=O)NC(=O)[C@H](CC(C)C)NC(=O)[C@H](CCSC)NC(=O)[C@H](CCCCN)NC(=O)[C@H](CO)NC(=O)[C@H](CO)NC(=O)[C@H](CCSC)NC(=O)[C@H](CC(C)C)NC(=O)[C@H](CC(N)=O)NC(=O)[C@@H](NC(=O)[C@@H](NC(=O)[C@H](CO)NC(=O)[C@H](CC(C)C)NC(=O)[C@H](CS)NC(=O)[C@H](CCCNC(=N)N)NC(=O)[C@H](CC(=O)O)NC(=O)[C@H](Cc1c[nH]c2ccccc12)NC(=O)[C@H](Cc1ccccc1)NC(=O)[C@H](C)NC(=O)[C@H](CCC(=O)O)NC(=O)[C@@H](N)CCCCN)C(C)C)[C@@H](C)CC)C(=O)N[C@@H](CC(N)=O)C(=O)N[C@@H](C)C(=O)O [p5-WT] (H-KEAFWDRCLSVINLMSSKMLQINA-OH),3.77,0,–13%,–20%,–41%,–59%,–72%,3.66,2%,–2%,–10%,–29%,–53%,–76%,0,0,–3%,25,–25%,–3%,"% CFC (percent change from control) (CDK5/p25; 79-peptide scan, relative to p5-WT peptide (#1), negative = greater inhibition): 0%; CDK5/p25 phosphotransferase activity inhibited by % compared to control (CDK5/p25; peptide 250 μM): 59%; CDK5/p35 activity inhibited by % compared to control (CDK5/p35; peptide 250 μM): 53%; % Activity Change 100 μM (ERK1; peptide 100 μM, duplicate): –6%; % Activity Change 10 μM (GSK3β; duplicate): –1%; % Activity Change 50 μM (GSK3β; duplicate): 0%; % Activity Change 100 μM (GSK3β; peptide 100 μM, duplicate): 8%; GSK3β phosphotransferase activity activated by % compared to control (GSK3β): 24%; % Activity Change 500 μM (GSK3β; duplicate): 24%"
